Blank lines part the entries; values can stand above or below the molecule they belong to.
Target: T1, Adenosine receptor A1 (Rattus norvegicus, UniProt P25099)
T1 sequence (P25099 whole entry): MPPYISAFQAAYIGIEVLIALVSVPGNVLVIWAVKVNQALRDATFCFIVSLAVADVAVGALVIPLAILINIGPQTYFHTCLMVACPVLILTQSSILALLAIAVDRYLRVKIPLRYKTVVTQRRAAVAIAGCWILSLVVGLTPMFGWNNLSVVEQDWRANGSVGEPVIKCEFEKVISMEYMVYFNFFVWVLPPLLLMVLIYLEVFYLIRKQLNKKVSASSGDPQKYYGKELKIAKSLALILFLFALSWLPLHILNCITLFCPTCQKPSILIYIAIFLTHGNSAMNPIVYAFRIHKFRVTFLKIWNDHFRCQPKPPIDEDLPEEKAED
Experiment: GTP-induced shift at rat Adenosine A1 receptor (A1AR)
Procedure, shortened: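 GTP shift taken from these two Ki values. Done only for compounds giving >50% radioligand displacement at 10⁻⁶ M. At least three independent experiments in duplicate.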

SMILES: Cn1cnc2c(NC3CCCC3)ncnc21
GTP shift: 0.94

SMILES: C[C@H]1O[C@@H](n2cnc3c(NC4CCCC4)ncnc32)[C@H](O)[C@H]1NC(=O)C1(c2ccccc2)CCCCC1 [1-Phenyl-cyclohexanecarboxylic acid [5-(6-cyclopentylamino-purin-9-yl)-4-hydroxy-2-methyl-tetrahydro-furan-3-yl]-amide]
GTP shift: 0.74

SMILES: C[C@H]1O[C@@H](n2cnc3c(NC4CCCC4)ncnc32)[C@H](O)[C@H]1NC(=O)C1(c2ccccc2)CCCC1 [1-Phenyl-cyclopentanecarboxylic acid [5-(6-cyclopentylamino-purin-9-yl)-4-hydroxy-2-methyl-tetrahydro-furan-3-yl]-amide]
GTP shift: 0.84

SMILES: C[C@H]1O[C@@H](n2cnc3c(NC4CCCC4)ncnc32)[C@H](O)[C@H]1O [2-(6-Cyclopentylamino-purin-9-yl)-5-methyl-tetrahydro-furan-3,4-diol]
GTP shift: 6.4

SMILES: C[C@H]1O[C@@H](n2cnc3c(NC4CCCC4)ncnc32)[C@H](O)[C@H]1NC(=O)C1CCCC[C@H]1C(=O)c1cccs1 (some centres undefined) [2-(Thiophene-2-carbonyl)-cyclohexanecarboxylic acid [5-(6-cyclopentylamino-purin-9-yl)-4-hydroxy-2-methyl-tetrahydro-furan-3-yl]-amide]
GTP shift: 0.72

Next, values leading:

GTP shift: 0.7
SMILES: O=C(N[C@@H]1[C@@H](O)[C@H](n2cnc3c(NC4CCCC4)ncnc32)O[C@@H]1CO)c1ccc(F)c(Cl)c1 [3-Chloro-N-[5-(6-cyclopentylamino-purin-9-yl)-4-hydroxy-2-hydroxymethyl-tetrahydro-furan-3-yl]-4-fluoro-benzamide]

GTP shift: 0.73
SMILES: Cc1ccc(C(=O)N[C@@H]2[C@@H](O)[C@H](n3cnc4c(NC5CCCC5)ncnc43)O[C@@H]2CO)cc1C [N-[5-(6-Cyclopentylamino-purin-9-yl)-4-hydroxy-2-hydroxymethyl-tetrahydro-furan-3-yl]-3,4-dimethyl-benzamide]

GTP shift: 0.69
SMILES: O=C(CCCc1cccs1)N[C@@H]1[C@@H](O)[C@H](n2cnc3c(NC4CCCC4)ncnc32)O[C@@H]1CO [N-[5-(6-Cyclopentylamino-purin-9-yl)-4-hydroxy-2-hydroxymethyl-tetrahydro-furan-3-yl]-4-thiophen-2-yl-butyramide]

GTP shift: 0.7
SMILES: C[C@H]1O[C@@H](n2cnc3c(NC4CCCC4)ncnc32)[C@H](O)[C@H]1NC(=O)CCCc1cccs1 [N-[5-(6-Cyclopentylamino-purin-9-yl)-4-hydroxy-2-methyl-tetrahydro-furan-3-yl]-4-thiophen-2-yl-butyramide]

Source: BindingDB's records for doi:10.1021/jm0110439 (Ghent University, 2002)
